Consider eight compounds from ChEMBL document CHEMBL1212920, “Discovery of 6-(aminomethyl)-5-(2,4-dichlorophenyl)-7-methylimidazo[1,2-a]pyrimidine-2-carboxamides as potent, selective dipeptidyl peptidase-4 (DPP4) inhibitors” (J Med Chem, 2010).

Series [1] is described as follows: Permeability across human Caco-2 cells. The series is classed as ADME, cell-based. To be noted: read-out: permeability.
The nature of series [2]: Cmax in ob/ob mouse at 3 mg/kg, po after 1 hr. The class given is ADME, organism-based. More on the design: dose 3 mg/kg, route oral. To be noted: in vivo.
Series [3] relates to Mus musculus. The series is described as follows: Antidiabetic activity in ob/ob mouse assessed as reduction in blood glucose level at 1 umol/kg, po administered 1 hr prior to glucose challenge by oral glucose tolerance test. The class given is functional. Also noted: scale not given: the % may be the effect or the level left. In a few lines: (§1)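 Male ob/ob mice, 13-14 weeks old, fed a 10% fat diet, fasted overnight. Given vehicle (water) or inhibitor orally at -60 min, then oral glucose 2 g/kg at 0 min. Tail bleeds into EDTA tubes at -60, 0, 15, 30, 60, 90 and 120 min. Plasma glucose read by glucometer, insulin by mouse ELISA. Mean of 12-24 mice/group; one-way ANOVA with Dunnett's test.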

Series [4] concerns Mus musculus. The series is described as follows: Antidiabetic activity in ob/ob mouse assessed as increase in insulin level at 1 umol/kg, po administered 1 hr prior to glucose challenge by oral glucose tolerance test. The series is classed as functional. In a few lines:
as §1

The test system of the next series is Rattus norvegicus. The series is described as follows: Volume of distribution at steady state in rat at 5 umol/kg, intra arterial and 2 umol/kg, po. The class given is ADME, organism-based. As to conditions: in vivo. In a few lines:
(§2)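 Rat pharmacokinetics after a 5 μmol/kg intraarterial dose and a 2 μmol/kg oral dose, with water as vehicle. Urine collected over 24 h and the fraction of dose excreted as unchanged parent measured. Terminal half-life estimated after intraarterial dosing.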

Series [5] can be described thus: Clearance in iv dosed rat. To be noted: in vivo. The series is classed as ADME, organism-based. In a few lines: as §2
In series [6] the test system is Mus musculus. Nature of the series: Antidiabetic activity in ob/ob mouse assessed as reduction in blood glucose level at 3 umol/kg, po administered 1 hr prior to glucose challenge by oral glucose tolerance test. The class given is functional. Also noted: scale not given: the % may be the effect or the level left. In a few lines:
as §1

Series [7] in a line: Membrane permeability by PAMPA assay. The series is classed as ADME. To be noted: read-out: permeability.
Series [8] is described as follows: Half life in rat at 5 umol/kg, intra arterial and 2 umol/kg, po. The class given is ADME, organism-based. As to conditions: in vivo. In a few lines:
as §2

Series [9] deals with Mus musculus. The series is described as follows: In vivo inhibition of DPP4 activity in ob/ob mouse plasma at 3 umol/kg, po. The class given is functional.
The nature of series [10]: Oral bioavailability in rat at 2 umol/kg, po. The class given is ADME, organism-based. As to conditions: in vivo. In a few lines: as §2
In another series the target is hERG (KCNH2) (Homo sapiens, UniProt Q12809). Nature of the series: Inhibition of human ERG at 10 uM.
Series [11] is described as follows: Drug excretion in rat urine at 5 umol/kg, intra arterial and 2 umol/kg, po. The class given is ADME, organism-based. As to conditions: read-out: Activity. In a few lines:
as §2

For series [12], the system named is Mus musculus. Nature of the series: Antidiabetic activity in ob/ob mouse assessed as increase in insulin level at 3 umol/kg, po administered 1 hr prior to glucose challenge by oral glucose tolerance test. The series is classed as functional. In a few lines:
as §1

The test system of series [13] is Mus musculus. Nature of the series: In vivo inhibition of DPP4 activity in ob/ob mouse plasma at 1 umol/kg, po. The series is classed as functional.
The nature of series [14]: Clearance in iv dosed dog. To be noted: in vivo. The series is classed as ADME, organism-based, Canis lupus familiaris.
Series [15] is described as follows: AUC (0 to infinity) in rat at 5 umol/kg, intra arterial and 2 umol/kg, po. The class given is ADME, organism-based. Also noted: dose 5 umol/kg, route oral, time infinity. To be noted: plasma. In a few lines: as §2
The nature of series [16]: Cmax in rat at 5 umol/kg, intra arterial and 2 umol/kg, po after 0.6 hrs. The class given is ADME, organism-based. More on the design: dose 5 umol/kg, route oral. As to conditions: in vivo. In a few lines: as §2
The nature of series [17]: Drug excretion in dog urine at 5 umol/kg, intra arterial and 2 umol/kg, po. The series is classed as ADME, organism-based, Canis lupus familiaris. As to conditions: read-out: Activity.
The nature of series [18]: Oral bioavailability in dog at 2 umol/kg, po. The class given is ADME, organism-based, Canis lupus familiaris. To be noted: in vivo.
Series [19] can be described thus: Half life in dog at 5 umol/kg, intra arterial and 2 umol/kg, po. The series is classed as ADME, organism-based, Canis lupus familiaris. To be noted: in vivo.
In another series the test system is Canis familiaris. Nature of the series: Volume of distribution at steady state in dog at 5 umol/kg, intra arterial and 2 umol/kg, po. The class given is ADME, organism-based, Canis lupus familiaris. To be noted: in vivo.
For the next series, the target named is Dipeptidyl peptidase 9 (Homo sapiens, UniProt Q86TI2). Nature of the series: Inhibition of human DPP9.
Another series addresses Dipeptidyl peptidase 8 (Homo sapiens, UniProt Q6V1X1). The series is described as follows: Inhibition of human DPP8.

Bounds are passed on as bounds.

hERG (KCNH2), sequence (Q12809 whole entry): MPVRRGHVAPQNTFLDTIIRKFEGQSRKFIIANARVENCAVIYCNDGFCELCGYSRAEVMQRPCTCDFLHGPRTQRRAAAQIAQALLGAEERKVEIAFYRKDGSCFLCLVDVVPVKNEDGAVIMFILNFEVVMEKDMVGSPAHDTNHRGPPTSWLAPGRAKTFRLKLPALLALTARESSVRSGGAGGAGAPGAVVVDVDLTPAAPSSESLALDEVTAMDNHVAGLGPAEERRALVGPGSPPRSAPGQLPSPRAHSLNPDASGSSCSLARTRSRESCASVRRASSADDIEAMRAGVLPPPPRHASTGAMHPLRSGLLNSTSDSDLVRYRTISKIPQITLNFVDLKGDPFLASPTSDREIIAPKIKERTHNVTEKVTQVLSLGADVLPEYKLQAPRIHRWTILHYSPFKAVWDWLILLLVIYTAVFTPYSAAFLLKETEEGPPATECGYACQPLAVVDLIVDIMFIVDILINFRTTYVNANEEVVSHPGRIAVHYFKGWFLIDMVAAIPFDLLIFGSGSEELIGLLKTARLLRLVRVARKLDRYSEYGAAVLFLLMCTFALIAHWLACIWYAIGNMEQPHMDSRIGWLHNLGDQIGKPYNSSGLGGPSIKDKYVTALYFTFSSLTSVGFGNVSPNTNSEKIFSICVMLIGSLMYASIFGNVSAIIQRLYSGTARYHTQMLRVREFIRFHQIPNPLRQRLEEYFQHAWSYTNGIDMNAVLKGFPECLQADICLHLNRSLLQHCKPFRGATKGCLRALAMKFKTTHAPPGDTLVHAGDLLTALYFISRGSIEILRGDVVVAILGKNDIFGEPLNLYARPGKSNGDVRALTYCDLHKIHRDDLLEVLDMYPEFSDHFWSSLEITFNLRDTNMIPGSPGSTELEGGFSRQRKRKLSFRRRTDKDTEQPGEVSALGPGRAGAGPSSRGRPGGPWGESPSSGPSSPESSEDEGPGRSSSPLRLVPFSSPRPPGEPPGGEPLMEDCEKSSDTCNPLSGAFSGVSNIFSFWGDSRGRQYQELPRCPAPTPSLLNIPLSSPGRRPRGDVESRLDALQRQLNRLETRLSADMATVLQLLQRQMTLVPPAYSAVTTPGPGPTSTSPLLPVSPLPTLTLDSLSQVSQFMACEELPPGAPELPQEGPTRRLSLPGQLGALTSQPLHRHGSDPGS
Dipeptidyl peptidase 9, sequence (Q86TI2 whole entry): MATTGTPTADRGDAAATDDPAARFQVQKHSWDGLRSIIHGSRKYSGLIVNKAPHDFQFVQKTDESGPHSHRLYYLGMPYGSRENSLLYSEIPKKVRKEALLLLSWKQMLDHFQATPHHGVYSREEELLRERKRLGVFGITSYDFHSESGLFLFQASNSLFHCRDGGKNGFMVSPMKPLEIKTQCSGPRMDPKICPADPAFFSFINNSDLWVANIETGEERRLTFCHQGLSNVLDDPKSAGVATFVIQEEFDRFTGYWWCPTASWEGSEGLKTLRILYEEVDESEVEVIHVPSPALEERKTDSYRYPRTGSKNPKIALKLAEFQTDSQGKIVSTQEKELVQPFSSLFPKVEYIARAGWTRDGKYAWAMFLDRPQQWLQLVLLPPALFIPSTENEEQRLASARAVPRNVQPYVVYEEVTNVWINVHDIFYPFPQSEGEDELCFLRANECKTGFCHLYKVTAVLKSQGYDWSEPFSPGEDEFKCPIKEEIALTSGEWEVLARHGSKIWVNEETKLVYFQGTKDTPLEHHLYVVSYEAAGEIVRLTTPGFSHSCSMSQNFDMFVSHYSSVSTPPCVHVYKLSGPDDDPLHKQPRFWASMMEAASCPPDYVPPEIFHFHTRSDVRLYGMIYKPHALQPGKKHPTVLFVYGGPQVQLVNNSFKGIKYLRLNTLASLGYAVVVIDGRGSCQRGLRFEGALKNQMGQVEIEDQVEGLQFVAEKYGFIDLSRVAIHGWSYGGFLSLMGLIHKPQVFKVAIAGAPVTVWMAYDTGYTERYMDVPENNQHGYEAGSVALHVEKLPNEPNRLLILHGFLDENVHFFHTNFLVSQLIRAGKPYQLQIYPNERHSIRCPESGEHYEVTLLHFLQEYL
Dipeptidyl peptidase 8, sequence (Q6V1X1 whole entry): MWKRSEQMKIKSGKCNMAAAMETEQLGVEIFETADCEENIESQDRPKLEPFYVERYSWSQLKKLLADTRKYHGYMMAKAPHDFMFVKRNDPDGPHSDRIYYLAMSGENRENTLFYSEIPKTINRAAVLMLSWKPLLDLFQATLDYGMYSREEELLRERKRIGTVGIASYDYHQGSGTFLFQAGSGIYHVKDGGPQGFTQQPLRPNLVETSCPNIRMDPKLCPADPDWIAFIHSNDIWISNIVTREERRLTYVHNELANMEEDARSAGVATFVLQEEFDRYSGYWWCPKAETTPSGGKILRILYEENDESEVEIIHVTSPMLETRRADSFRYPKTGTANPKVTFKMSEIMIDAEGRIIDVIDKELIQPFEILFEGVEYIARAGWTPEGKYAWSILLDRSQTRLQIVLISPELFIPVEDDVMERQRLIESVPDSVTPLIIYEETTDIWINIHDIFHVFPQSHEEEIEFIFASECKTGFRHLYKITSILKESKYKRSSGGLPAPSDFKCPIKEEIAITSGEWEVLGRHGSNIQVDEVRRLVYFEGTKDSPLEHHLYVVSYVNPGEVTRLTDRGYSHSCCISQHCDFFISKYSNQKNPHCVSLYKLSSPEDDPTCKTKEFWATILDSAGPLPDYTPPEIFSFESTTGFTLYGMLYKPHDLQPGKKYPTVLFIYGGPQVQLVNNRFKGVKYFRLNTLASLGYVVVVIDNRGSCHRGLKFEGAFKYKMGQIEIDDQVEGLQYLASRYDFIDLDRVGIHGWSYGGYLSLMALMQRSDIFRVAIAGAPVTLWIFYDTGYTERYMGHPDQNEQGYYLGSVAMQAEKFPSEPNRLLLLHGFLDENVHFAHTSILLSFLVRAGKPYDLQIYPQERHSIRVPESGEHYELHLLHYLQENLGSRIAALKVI

Regarding `Cc1nc2nc(C(=O)N3CC[C@H](NS(C)(=O)=O)C3)cn2c(-c2ccc(Cl)cc2Cl)c1CN`, the Papp in series [1] was under 1.5 ×10⁻⁶ cm/s. Further, the peak concentration (Cmax) (in general, the maximum level reached in the sampled fluid or tissue) in [2] came to 45 nM.
With `CCn1nccc1NC(=O)c1cn2c(-c3ccc(Cl)cc3Cl)c(CN)c(C)nc2n1`, the Activity in the series with Mus musculus [3] is 40%; with Mus musculus [4], 93%; in the series with Mus musculus [6] it was 58%; with Mus musculus [12], 129%. The Vdss with Rattus norvegicus was 3.9 L/kg. In [5], the clearance – broadly, the rate of elimination divided by the concentration – was 43.2 mL/min/kg. Also, the Papp in [7] worked out at 66.9 ×10⁻⁶ cm/s. In addition, the half-life (in general, the time in which the quantity being followed falls by half) in [8] is 2.1 h. For the same compound, the inhibition in vivo (as a rule, the share of the control response that was lost under treatment) at 3 µmol/kg in the series on Mus musculus [9] was 52.8%. Besides, the bioavailability (commonly dose-corrected exposure relative to a reference, in per cent) in series [10] was found to be 64%. The inhibition (usually the drop in the measured response relative to a control, in per cent) at 10 µM against hERG (KCNH2) is 31%. The dose excreted in series [11] stood at 4.4%. The same compound showed an inhibition in vivo at 1 µmol/kg in the series with Mus musculus [13] of 62%.
Consider `Cc1nc2nc(C(=O)N3CCOCC3)cn2c(-c2ccc(Cl)cc2Cl)c1CN`, for which the Activity amounted to 66% in the series with Mus musculus [3] and 63% in the series on Mus musculus [6]. In addition, the clearance in series [14] was found to be 7.9 mL/min/kg; in series [5] it was 25.4 mL/min/kg. The AUC(0-inf) (usually total exposure, with the tail of the curve extrapolated) in series [15] was found to be 0.714 µM·h. Also, the Vdss with Rattus norvegicus was determined as 1.3 L/kg; with Canis familiaris, 1.5 L/kg. In series [16], this compound yielded a Cmax of 324 nM. In addition, the dose excreted is 41% in series [17] and 56% in series [11]. For the same compound, the bioavailability in [18] stood at 76%; in series [10], 54%. Also, the Papp in series [7] was found to be 46.4 ×10⁻⁶ cm/s. The figures for the half-life in series [19] and in series [8] were 4.6 h and 1.6 h, respectively.
`Cc1nc2nc(C(=O)NC3CCN(C(C)C)CC3)cn2c(-c2ccc(Cl)cc2Cl)c1CN`: the inhibition constant (Ki) on Dipeptidyl peptidase 9 and on Dipeptidyl peptidase 8 was over 10 µM each time.
At hERG (KCNH2), `Cc1nc2nc(-c3ccccc3)cn2c(-c2ccc(Cl)cc2Cl)c1CN` showed an inhibition at 10 µM of 74%.
At hERG (KCNH2), `CCOC(=O)c1cn2c(-c3ccc(Cl)cc3Cl)c(CN)c(C)nc2n1` yielded an inhibition at 10 µM of 23%.
Consider `Cc1nc2nc(C(=O)NCCN3CCCCC3)cn2c(-c2ccc(Cl)cc2Cl)c1CN`, for which, at Dipeptidyl peptidase 9, the Ki (commonly a measure of affinity in units of concentration, obtained from inhibition or displacement) was over 30 µM.
For the compound `Cc1nc2nc(C(=O)N3CCCC3)cn2c(-c2ccc(Cl)cc2Cl)c1CN`, the Papp in series [7] was determined as 51.8 ×10⁻⁶ cm/s.
